Test results from ChEMBL document CHEMBL2417369, “Synthesis and evaluation of heteroaryl substituted diazaspirocycles as scaffolds to probe the ATP-binding site of protein kinases” (Bioorg Med Chem, 2013).

Assays:
[1] = target: Tyrosine-protein kinase Fer (Homo sapiens) (UniProt P16591); experiment: Inhibition of FER (unknown origin) at 30 uM by microfluidic mobility shift assay relative to control
Procedure, shortened: (§1)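 Single-point screen at 30 µM test compound across a 24-kinase panel in a microfluidic assay format. ATP was set near each enzyme's Km,[ATP]. […] The pan-AGC inhibitor H-89 served as an internal control on every assay plate.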

[2] = target: Receptor-type tyrosine-protein kinase FLT3 (Homo sapiens) (UniProt P36888); experiment: Inhibition of FLT3 (unknown origin) at 30 uM by microfluidic mobility shift assay relative to control; procedure, shortened: as §1
[3] = target: Tyrosine-protein kinase SYK (Homo sapiens) (UniProt P43405); experiment: Inhibition of SYK (unknown origin) at 30 uM by microfluidic mobility shift assay relative to control
Procedure, shortened: (§2)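 Single-point screen against a 24-kinase panel in a commercial microfluidic assay format. Compounds were tested at 30 µM, with ATP at approximately the Km,[ATP] of each enzyme. H-89 was included on each assay plate as an internal control.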

[4] = target: Platelet-derived growth factor receptor (Homo sapiens) (UniProt P09619+P16234); experiment: Inhibition of PDGFR (unknown origin) at 30 uM by microfluidic mobility shift assay relative to control; assay type: protein-complex assay; procedure, shortened: as §1
[5] = target: Vascular endothelial growth factor receptor 2 (Homo sapiens) (UniProt P35968); experiment: Inhibition of KDR (unknown origin) at 30 uM by microfluidic mobility shift assay relative to control; procedure, shortened: as §1
[6] = target: Insulin-like growth factor 1 receptor (Homo sapiens) (UniProt P08069); experiment: Inhibition of IGF1R (unknown origin) at 30 uM by microfluidic mobility shift assay relative to control; procedure, shortened: as §1
[7] = target: Serine/threonine-protein kinase MARK1 (Homo sapiens) (UniProt Q9P0L2); experiment: Inhibition of MARK1 (unknown origin) at 30 uM by microfluidic mobility shift assay relative to control; procedure, shortened: as §1
[8] = target: Mitogen-activated protein kinase 1 (Homo sapiens, UniProt P28482); experiment: Inhibition of MAPK2 (unknown origin) at 30 uM by microfluidic mobility shift assay relative to control; procedure, shortened: as §1
[9] = target: T1, Serine/threonine-protein kinase D1 (Homo sapiens) (UniProt Q15139); experiment: Inhibition of PKD1 (unknown origin) at 30 uM by microfluidic mobility shift assay relative to control; procedure, shortened: as §2
T1 sequence (whole entry): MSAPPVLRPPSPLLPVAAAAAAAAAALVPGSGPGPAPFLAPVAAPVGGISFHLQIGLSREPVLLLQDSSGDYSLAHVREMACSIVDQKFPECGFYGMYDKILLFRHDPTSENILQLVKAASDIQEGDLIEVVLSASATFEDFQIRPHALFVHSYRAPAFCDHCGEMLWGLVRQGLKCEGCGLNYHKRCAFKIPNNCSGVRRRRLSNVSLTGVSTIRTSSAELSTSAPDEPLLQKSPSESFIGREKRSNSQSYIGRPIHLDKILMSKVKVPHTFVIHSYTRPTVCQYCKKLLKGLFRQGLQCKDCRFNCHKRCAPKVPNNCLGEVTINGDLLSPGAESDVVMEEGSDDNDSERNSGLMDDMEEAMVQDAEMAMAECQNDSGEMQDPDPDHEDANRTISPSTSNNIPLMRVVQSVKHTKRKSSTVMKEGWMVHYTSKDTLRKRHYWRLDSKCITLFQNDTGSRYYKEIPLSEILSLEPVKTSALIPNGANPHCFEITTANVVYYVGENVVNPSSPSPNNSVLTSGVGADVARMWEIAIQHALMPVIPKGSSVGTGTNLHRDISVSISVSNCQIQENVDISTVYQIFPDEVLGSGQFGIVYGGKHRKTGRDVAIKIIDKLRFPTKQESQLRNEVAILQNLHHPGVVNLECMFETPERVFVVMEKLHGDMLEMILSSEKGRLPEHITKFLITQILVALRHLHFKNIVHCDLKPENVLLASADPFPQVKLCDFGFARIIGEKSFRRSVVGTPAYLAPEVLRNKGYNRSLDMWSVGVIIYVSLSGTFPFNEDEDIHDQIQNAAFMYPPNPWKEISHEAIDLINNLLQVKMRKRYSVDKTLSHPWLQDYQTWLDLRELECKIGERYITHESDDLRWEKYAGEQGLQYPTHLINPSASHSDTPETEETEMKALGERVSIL

Homo sapiens = species on record: Homo sapiens; experiment: Inhibition of PKGalpha (unknown origin) at 30 uM by microfluidic mobility shift assay relative to control; procedure, shortened: as §2
[10] = target: Ribosomal protein S6 kinase alpha-3 (Homo sapiens) (UniProt P51812); experiment: Inhibition of RSK2 (unknown origin) at 30 uM by microfluidic mobility shift assay relative to control; procedure, shortened: as §2
[11] = target: Mitogen-activated protein kinase kinase kinase kinase 4 (Homo sapiens) (UniProt O95819); experiment: Inhibition of HGK (unknown origin) at 30 uM by microfluidic mobility shift assay relative to control; procedure, shortened: as §1
[12] = target: T2, Serine/threonine-protein kinase 3 (Homo sapiens) (UniProt Q13188); experiment: Inhibition of MST2 (unknown origin) at 30 uM by microfluidic mobility shift assay relative to control; procedure, shortened: as §1
T2 sequence (whole entry): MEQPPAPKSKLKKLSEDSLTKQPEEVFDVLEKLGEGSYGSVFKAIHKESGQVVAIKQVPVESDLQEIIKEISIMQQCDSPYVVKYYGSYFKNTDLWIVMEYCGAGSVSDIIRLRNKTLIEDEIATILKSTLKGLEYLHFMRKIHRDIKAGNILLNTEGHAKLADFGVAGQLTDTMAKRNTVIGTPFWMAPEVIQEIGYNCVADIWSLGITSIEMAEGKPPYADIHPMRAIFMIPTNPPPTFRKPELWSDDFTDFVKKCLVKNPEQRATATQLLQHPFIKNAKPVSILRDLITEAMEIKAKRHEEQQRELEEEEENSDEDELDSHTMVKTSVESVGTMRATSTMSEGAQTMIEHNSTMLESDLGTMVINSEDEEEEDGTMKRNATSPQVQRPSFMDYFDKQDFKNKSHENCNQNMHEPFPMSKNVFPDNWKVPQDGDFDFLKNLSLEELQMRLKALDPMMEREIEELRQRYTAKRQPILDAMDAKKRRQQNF

[13] = Inhibition of PKA (unknown origin) using LRRASLG as substrate after 1 hr by fluorescence assay; set-up: species or system Homo sapiens
Aurora kinase A = target: T3, Aurora kinase A (Homo sapiens, UniProt O14965); experiment: Inhibition of AURA (unknown origin) by microfluidic mobility shift assay
T3 sequence (O14965 whole entry): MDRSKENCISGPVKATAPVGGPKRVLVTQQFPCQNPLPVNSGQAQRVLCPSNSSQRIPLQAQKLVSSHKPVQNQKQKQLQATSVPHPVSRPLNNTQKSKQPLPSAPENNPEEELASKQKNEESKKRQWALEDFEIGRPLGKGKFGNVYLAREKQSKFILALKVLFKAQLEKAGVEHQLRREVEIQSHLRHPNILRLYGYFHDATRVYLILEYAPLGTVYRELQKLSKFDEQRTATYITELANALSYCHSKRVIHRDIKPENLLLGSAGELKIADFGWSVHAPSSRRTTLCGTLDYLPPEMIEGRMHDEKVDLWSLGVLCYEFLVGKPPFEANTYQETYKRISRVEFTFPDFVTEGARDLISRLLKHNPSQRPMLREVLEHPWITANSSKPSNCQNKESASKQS

Tyrosine-protein kinase Fer (Homo sapiens), sequence (P16591 whole entry, looked up): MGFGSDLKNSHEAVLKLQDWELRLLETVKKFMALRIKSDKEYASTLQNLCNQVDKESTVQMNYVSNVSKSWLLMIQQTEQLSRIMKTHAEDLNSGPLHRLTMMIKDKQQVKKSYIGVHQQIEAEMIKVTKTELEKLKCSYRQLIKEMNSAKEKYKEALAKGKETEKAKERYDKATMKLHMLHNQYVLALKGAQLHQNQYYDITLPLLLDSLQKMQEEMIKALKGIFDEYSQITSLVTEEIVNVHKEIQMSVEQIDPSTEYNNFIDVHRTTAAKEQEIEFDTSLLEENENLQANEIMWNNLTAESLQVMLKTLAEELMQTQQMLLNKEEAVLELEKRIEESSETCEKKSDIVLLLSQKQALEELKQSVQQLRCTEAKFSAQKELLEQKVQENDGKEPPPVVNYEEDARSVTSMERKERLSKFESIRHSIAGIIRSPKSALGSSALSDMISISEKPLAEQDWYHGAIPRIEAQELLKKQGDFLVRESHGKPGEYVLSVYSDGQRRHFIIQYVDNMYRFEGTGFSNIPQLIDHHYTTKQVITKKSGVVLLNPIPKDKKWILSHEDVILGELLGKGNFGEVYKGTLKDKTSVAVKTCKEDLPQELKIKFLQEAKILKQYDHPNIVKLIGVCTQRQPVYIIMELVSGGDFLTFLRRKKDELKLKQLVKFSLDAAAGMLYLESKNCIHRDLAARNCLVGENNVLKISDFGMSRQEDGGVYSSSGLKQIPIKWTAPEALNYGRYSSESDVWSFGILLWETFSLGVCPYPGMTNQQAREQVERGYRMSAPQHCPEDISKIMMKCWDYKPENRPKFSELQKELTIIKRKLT
Ribosomal protein S6 kinase alpha-3 (Homo sapiens), sequence (P51812 whole entry): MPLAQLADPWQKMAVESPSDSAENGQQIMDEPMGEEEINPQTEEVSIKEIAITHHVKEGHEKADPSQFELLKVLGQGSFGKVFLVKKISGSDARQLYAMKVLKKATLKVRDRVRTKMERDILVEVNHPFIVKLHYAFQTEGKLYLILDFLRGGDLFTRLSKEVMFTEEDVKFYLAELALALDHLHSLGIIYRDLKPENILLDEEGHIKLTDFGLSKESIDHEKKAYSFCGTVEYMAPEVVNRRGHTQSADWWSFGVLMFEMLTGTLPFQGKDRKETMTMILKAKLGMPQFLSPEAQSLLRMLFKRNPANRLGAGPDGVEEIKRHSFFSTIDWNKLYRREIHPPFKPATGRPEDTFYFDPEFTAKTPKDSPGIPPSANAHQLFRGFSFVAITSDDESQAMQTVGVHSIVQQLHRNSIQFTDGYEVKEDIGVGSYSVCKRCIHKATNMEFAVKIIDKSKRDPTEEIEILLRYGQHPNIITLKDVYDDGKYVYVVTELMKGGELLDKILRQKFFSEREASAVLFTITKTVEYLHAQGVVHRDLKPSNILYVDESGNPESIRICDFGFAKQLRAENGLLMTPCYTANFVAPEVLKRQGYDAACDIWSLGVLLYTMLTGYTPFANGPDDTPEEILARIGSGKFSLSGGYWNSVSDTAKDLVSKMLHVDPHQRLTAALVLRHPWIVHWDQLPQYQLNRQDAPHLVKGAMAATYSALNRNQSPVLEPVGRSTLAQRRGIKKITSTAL
Vascular endothelial growth factor receptor 2 (Homo sapiens), sequence (P35968 whole entry): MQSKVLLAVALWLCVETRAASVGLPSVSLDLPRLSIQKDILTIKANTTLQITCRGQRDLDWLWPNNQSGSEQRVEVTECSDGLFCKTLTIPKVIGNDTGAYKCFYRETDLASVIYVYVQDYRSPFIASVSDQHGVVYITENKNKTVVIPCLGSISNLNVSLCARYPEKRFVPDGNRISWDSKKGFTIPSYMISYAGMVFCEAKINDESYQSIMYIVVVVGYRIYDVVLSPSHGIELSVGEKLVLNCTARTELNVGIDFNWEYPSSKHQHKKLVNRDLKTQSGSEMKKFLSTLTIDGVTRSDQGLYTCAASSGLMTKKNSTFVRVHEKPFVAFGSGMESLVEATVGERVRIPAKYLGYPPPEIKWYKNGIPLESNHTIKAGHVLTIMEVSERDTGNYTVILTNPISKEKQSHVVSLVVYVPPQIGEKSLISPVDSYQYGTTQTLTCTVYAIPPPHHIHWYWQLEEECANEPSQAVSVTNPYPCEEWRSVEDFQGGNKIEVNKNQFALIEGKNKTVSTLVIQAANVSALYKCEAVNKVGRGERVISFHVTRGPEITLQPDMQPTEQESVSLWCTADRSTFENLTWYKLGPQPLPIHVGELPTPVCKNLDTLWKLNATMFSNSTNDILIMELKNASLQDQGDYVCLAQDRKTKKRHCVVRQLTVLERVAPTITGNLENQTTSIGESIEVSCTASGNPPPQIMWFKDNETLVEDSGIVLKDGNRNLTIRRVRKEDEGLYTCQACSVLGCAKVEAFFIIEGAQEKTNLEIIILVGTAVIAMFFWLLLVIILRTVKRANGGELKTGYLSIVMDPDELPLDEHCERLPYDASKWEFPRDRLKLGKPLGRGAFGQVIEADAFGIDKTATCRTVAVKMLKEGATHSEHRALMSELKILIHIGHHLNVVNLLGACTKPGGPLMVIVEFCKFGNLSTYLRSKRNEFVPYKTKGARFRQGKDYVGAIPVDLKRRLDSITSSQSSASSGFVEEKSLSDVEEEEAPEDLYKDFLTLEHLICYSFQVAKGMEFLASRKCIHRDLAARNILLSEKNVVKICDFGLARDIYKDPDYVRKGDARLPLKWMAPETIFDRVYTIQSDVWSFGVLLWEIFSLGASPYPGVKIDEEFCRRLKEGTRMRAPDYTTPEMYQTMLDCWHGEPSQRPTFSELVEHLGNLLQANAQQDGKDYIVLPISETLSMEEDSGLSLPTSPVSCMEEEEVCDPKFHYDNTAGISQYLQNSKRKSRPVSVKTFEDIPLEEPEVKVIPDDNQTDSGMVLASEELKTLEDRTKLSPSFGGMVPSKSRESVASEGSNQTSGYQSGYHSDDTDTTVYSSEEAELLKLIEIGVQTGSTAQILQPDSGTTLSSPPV
Serine/threonine-protein kinase MARK1 (Homo sapiens), sequence (Q9P0L2 whole entry, looked up): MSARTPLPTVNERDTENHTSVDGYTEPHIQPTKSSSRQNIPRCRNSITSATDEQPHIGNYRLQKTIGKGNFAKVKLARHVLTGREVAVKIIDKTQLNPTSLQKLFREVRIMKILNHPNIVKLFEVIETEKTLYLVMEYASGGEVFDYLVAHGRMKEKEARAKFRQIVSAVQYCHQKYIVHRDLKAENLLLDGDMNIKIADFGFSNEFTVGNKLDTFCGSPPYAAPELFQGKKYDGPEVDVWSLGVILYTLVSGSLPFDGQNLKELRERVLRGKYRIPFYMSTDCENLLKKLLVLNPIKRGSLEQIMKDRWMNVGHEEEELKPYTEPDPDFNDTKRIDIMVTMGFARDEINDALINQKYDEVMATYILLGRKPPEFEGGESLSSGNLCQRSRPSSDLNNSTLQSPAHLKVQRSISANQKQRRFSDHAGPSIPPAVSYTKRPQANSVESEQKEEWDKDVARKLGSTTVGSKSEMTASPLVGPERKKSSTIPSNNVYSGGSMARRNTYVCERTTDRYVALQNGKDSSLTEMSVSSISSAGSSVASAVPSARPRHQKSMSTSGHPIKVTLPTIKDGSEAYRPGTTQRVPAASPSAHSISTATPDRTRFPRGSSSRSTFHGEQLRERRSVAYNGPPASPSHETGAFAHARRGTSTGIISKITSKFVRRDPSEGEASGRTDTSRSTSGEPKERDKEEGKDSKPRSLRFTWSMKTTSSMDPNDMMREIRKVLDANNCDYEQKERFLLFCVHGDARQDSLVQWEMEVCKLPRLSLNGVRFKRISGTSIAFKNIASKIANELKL
Mitogen-activated protein kinase kinase kinase kinase 4 (Homo sapiens), sequence (O95819 2-1239 limits assumed): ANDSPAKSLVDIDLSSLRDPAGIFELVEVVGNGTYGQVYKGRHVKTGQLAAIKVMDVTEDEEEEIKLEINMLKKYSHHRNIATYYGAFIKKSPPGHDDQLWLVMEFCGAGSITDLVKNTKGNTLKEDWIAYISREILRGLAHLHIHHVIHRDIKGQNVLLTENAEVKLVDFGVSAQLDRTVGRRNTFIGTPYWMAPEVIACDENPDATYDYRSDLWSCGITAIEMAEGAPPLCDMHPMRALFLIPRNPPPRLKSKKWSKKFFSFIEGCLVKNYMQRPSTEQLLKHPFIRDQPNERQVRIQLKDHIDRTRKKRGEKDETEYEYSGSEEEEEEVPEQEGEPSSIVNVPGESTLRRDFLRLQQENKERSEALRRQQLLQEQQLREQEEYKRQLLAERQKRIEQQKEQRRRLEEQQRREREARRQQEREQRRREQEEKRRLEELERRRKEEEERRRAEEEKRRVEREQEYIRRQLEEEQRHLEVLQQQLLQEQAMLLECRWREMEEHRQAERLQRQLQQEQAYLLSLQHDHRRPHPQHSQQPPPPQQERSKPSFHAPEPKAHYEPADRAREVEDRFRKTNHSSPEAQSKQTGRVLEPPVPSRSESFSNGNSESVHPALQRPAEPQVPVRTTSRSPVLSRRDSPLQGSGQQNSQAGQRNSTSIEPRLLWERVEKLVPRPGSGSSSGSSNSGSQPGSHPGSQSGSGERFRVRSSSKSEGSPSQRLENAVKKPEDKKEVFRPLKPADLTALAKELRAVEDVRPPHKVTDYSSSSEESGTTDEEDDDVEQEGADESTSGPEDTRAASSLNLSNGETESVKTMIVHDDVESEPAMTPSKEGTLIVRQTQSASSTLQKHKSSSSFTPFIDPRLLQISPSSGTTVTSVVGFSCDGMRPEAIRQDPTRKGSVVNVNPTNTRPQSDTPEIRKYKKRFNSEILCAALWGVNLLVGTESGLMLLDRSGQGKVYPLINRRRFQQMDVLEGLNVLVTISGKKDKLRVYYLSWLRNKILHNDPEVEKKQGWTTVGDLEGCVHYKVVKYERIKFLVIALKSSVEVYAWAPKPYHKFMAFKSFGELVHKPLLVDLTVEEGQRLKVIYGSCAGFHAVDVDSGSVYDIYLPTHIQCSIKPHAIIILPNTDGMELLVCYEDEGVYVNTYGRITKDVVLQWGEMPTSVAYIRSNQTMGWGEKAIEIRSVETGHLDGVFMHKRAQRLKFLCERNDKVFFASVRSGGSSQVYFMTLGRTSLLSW

Structure (SMILES)	inhibition [1]	inhibition [2]	inhibition [3]	inhibition [4]	inhibition [5]	inhibition [6]	inhibition [7]	inhibition [8]	inhibition [9]	inhibition (Homo sapiens)	inhibition [10]	inhibition [11]	inhibition [12]	IC50 [13]	IC50 (Aurora kinase A)
c1ccc(C2CCNC3(CCN(c4ncnc5[nH]cnc45)CC3)C2)cc1 (racemic)	12%	25%	24%	29%	35%	5%	89%	9%	44%	99%	84%	7%	17%	0.149 µM	–
O=S(=O)(c1cccc2cnccc12)N1CCCC2(CCCNC2)C1 (configuration not stated)	–	–	–	–	–	–	–	–	–	–	–	–	–	3.6 µM	–
O=C(O)C1CCC2(CCN(c3ncnc4[nH]cnc34)CC2)NC1 (racemic)	–	–	–	–	–	–	–	–	–	–	–	–	–	–	6.1 µM
c1ccc(CC2CCC3(CCN(c4ncnc5[nH]cnc45)CC3)NC2)cc1 (racemic)	10%	28%	0%	28%	31%	5%	0%	15%	12%	86%	63%	5%	18%	–	–
c1nc(N2CCC3(CCCCN3)CC2)c2nc[nH]c2n1	–	–	–	–	–	–	–	–	–	–	–	–	–	1 µM	7.8 µM
c1nc(N2CCC3(CCCNC3)CC2)c2nc[nH]c2n1	–	–	–	–	–	–	–	–	–	–	–	–	–	0.08 µM	9.8 µM
c1ccc(CC2CCNC3(CCN(c4ncnc5[nH]cnc45)CC3)C2)cc1 (racemic)	2%	10%	8%	20%	11%	5%	99%	6%	72%	99%	94%	2%	10%	0.031 µM	–
